Active and inactive are the calls of the source. The calls are words filed in the database; no cut-off is given here.
Legend:
Format in all cases: cell-based
[1] = molecular target: T1, Toll-like receptor 9 (Homo sapiens) (UniProt Q9NR96); assay: Agonist activity at human TLR9 expressed in HEK293 cells by SEAP reporter gene assay
T1 sequence (whole entry): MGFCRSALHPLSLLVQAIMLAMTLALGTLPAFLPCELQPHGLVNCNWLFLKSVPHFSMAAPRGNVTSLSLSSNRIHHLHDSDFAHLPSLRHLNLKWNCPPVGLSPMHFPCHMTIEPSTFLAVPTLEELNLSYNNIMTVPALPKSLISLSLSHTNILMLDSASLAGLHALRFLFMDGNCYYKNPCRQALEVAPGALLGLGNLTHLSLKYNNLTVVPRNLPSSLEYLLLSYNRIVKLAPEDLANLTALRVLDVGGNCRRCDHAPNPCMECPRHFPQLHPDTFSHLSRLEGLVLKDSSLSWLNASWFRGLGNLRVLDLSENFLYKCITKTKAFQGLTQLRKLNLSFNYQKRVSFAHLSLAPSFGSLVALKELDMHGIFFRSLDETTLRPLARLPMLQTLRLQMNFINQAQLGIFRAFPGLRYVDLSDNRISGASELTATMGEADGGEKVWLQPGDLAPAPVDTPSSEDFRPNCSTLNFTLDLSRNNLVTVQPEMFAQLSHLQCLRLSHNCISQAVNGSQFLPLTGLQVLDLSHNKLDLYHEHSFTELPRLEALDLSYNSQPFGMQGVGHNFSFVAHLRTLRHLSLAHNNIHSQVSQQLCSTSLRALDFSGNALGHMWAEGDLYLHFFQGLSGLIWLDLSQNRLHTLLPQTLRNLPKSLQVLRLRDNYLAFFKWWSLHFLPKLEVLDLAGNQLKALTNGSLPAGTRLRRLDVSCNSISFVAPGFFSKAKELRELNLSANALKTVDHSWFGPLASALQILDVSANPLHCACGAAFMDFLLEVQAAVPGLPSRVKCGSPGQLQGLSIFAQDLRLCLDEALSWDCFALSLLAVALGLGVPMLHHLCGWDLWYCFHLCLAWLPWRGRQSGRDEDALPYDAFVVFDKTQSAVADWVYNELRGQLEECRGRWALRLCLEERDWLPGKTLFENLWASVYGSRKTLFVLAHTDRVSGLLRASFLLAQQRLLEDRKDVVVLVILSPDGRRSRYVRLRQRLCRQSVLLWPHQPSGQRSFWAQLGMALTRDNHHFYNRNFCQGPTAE

[2] = molecular target: T2, Toll-like receptor 7 (Homo sapiens) (UniProt Q9NYK1); assay: Agonist activity at TLR7 in human PBMC assessed as induction of plasmacytoid dendritic cell maturation by measuring HLA-DR level at 0.1 uM after 6 hrs by flow cytometry
T2 sequence (whole entry): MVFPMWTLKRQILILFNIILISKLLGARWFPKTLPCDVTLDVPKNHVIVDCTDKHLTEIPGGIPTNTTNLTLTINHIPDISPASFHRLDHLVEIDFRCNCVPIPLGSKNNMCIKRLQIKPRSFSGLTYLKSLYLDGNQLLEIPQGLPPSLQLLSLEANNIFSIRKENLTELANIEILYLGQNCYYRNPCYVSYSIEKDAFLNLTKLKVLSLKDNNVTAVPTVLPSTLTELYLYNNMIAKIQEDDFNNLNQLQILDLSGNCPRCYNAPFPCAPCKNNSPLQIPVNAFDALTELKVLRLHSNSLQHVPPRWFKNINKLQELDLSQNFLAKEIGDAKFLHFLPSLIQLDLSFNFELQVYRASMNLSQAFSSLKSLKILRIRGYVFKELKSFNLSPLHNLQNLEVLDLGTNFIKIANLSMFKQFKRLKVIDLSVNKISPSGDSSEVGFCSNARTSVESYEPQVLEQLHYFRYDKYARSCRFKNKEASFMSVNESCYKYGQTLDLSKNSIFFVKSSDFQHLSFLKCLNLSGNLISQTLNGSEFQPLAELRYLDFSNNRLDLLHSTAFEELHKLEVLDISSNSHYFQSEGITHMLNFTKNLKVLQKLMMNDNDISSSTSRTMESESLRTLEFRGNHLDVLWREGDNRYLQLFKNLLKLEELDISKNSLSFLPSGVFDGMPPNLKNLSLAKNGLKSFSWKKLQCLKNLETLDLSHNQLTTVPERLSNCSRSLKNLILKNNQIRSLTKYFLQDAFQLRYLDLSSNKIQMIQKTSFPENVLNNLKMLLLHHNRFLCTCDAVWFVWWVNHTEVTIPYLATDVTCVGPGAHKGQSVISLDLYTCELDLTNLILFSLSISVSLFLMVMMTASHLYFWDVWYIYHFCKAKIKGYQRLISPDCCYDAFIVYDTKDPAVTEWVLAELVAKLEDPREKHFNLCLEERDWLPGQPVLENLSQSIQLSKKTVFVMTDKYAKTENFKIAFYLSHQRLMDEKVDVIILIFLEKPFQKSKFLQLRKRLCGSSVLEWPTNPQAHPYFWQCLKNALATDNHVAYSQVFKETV
Procedure, shortened: (§1)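 hPBMCs stimulated 6 h at a single 0.1 μM dose; HLA-DR, MHC-I, CD80 and CD86 on mDCs and pDCs measured by flow cytometry, expressed as fold change versus unstimulated cells. Mean ± SD of three independent experiments in three different donors.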

[3] = molecular target: Toll-like receptor 3 (Homo sapiens) (UniProt O15455); assay: Agonist activity at human TLR3 expressed in HEK293 cells by SEAP reporter gene assay
[4] = molecular target: T2, Toll-like receptor 7 (Homo sapiens); assay: Agonist activity at TLR7 in human PBMC assessed as induction of plasmacytoid dendritic cell maturation by measuring MHC-1 level at 0.1 uM after 6 hrs by flow cytometry; procedure, shortened: as §1
[5] = molecular target: T2, Toll-like receptor 7 (Homo sapiens); assay: Agonist activity at TLR7 in human PBMC assessed as IFNalpha stimulation at 10 uM
Procedure, shortened: (§2)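 IFNα secretion by hPBMCs across a μM dose range; MEC = lowest dose tested inducing cytokine, PC = dose giving highest level, PL = peak level at 10 μM. Data representative of one of three independent donors.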

[6] = molecular target: T2, Toll-like receptor 7 (Homo sapiens); assay: Agonist activity at TLR7 in human PBMC assessed as induction of plasmacytoid dendritic cell maturation by measuring CD80 level at 0.1 uM after 6 hrs by flow cytometry; procedure, shortened: as §1
[7] = molecular target: T2, Toll-like receptor 7 (Homo sapiens); assay: Agonist activity at TLR7 in human PBMC assessed as induction of plasmacytoid dendritic cell maturation by measuring CD86 level at 0.1 uM after 6 hrs by flow cytometry; procedure, shortened: as §1
[8] = molecular target: T3, Toll-like receptor 7 (Homo sapiens, UniProt Q9NYK1); assay: Agonist activity at human TLR7 expressed in HEK293 cells assessed as induction of NFKappaB activity after 24 hrs by SEAP reporter gene assay
T3 sequence (Q9NYK1 whole entry): T2 sequence (whole entry)
Procedure, shortened: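 HEK293 cells stably transfected with hTLR7 or hTLR8 plus an NFκB-driven SEAP reporter, treated 24 h with compound over a μM range; SEAP secretion read out. EC50 as mean ± SD of three (TLR7) or four (TLR8) independent experiments.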

[9] = molecular target: T2, Toll-like receptor 7 (Homo sapiens); assay: Agonist activity at TLR7 in human PBMC assessed as induction of plasmacytoid dendritic cell maturation by measuring increase in MHC-1 level at 0.1 uM after 6 hrs by flow cytometry relative to control; procedure, shortened: as §1
[10] = molecular target: T2, Toll-like receptor 7 (Homo sapiens); assay: Agonist activity at TLR7 in human PBMC assessed as induction of plasmacytoid dendritic cell maturation by measuring increase in CD86 level at 0.1 uM after 6 hrs by flow cytometry relative to control; procedure, shortened: as §1
[11] = molecular target: T2, Toll-like receptor 7 (Homo sapiens); assay: Agonist activity at TLR7 in human PBMC assessed as induction of plasmacytoid dendritic cell maturation by measuring increase in HLA-DR level at 0.1 uM after 6 hrs by flow cytometry relative to control; procedure, shortened: as §1
[12] = molecular target: TLR7 and TLR8 (Homo sapiens) (UniProt Q9NYK1+Q9NR97); assay: Agonist activity at TLR7/TLR8 in human PBMC assessed as IFN alpha level; procedure, shortened: as §2
[13] = molecular target: T4, Toll-like receptor 8 (Homo sapiens) (UniProt Q9NR97); assay: Agonist activity at TLR8 in human PBMC assessed as TNFalpha level at 10 uM
T4 sequence (whole entry): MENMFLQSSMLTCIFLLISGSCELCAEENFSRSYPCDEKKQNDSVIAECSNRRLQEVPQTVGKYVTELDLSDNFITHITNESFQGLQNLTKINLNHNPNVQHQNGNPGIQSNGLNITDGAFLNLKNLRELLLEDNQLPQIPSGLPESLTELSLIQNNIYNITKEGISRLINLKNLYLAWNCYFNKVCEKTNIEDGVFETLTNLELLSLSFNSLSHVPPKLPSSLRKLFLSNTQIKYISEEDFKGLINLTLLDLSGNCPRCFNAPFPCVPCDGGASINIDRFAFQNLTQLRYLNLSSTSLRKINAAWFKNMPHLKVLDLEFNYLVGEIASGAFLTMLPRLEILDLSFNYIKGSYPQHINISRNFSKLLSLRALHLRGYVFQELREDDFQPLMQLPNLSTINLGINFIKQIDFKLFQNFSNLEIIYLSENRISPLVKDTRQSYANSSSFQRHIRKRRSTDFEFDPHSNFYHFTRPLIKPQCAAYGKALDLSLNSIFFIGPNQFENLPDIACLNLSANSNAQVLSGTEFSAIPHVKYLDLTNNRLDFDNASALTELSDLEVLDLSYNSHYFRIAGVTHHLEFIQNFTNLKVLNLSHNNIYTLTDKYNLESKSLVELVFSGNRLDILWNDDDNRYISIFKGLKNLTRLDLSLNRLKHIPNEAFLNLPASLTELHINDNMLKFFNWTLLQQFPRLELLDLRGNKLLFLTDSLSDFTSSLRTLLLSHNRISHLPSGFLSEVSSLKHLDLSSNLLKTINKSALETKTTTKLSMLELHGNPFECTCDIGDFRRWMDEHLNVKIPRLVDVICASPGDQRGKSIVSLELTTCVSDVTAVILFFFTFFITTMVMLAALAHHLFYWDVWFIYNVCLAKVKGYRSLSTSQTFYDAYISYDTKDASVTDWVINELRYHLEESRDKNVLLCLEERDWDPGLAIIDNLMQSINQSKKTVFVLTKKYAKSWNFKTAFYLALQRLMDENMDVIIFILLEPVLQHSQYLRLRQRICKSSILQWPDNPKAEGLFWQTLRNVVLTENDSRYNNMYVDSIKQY
Procedure, shortened: (§3)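 TNFα secretion by hPBMCs across a μM dose range; MEC = lowest dose tested inducing cytokine, PC = dose giving highest level, PL = peak level at 10 μM. Data representative of one of three independent donors.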

[14] = molecular target: T4, Toll-like receptor 8 (Homo sapiens); assay: Agonist activity at TLR8 in human PBMC assessed as TNFalpha level; procedure, shortened: as §3

Sequence of Toll-like receptor 3 (Homo sapiens) (O15455 whole entry): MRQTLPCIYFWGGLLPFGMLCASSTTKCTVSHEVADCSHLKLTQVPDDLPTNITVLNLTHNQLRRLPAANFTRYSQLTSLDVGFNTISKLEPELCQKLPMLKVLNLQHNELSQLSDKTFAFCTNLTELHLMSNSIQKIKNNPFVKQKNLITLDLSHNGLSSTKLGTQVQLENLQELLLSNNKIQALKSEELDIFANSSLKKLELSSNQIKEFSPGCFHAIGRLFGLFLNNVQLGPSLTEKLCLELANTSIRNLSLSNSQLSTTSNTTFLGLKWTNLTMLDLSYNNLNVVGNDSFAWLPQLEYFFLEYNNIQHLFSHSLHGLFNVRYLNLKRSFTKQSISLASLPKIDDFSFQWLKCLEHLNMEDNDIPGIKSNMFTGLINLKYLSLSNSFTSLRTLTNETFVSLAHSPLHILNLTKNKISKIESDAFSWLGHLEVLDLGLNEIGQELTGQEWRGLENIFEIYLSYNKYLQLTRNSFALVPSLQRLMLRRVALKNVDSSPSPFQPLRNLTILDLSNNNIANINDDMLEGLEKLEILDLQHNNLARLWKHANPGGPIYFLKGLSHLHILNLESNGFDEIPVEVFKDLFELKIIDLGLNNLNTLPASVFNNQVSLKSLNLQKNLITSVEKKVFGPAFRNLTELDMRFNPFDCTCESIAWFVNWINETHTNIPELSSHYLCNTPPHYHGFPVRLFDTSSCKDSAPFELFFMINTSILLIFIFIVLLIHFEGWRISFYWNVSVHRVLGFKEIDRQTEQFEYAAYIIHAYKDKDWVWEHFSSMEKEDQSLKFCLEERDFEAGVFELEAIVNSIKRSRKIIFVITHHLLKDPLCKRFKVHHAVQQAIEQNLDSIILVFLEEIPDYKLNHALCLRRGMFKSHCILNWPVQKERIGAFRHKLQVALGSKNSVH

Structure (SMILES) | Activity [1] | Activity [2] | Activity [3] | Activity [4] | Activity [5] | Activity [6] | Activity [7] | EC50 [8] | fold change (FC) [9] | fold change (FC) [10] | fold change (FC) [11] | ECmax [12] | MEC [12] | Activity [13] | MEC [14]
COCCOc1nc(N)c2[nH]c(=O)n(CC3CCNCC3)c2n1 | inactive | inactive | inactive | inactive | 2240 pg/mL | inactive | inactive | > 500 µM | – | – | – | – | – | – | –
CCC[C@H](C)Oc1nc(N)c2[nH]c(=O)n(CC3CCN(CCN)CC3)c2n1 | – | – | – | – | 4420 pg/mL | – | – | 6.71 µM | – | – | – | – | – | – | –
CCCCNc1nc(N)c2[nH]c(=O)n(CC3CCNCC3)c2n1 | – | – | – | – | 5980 pg/mL | – | – | 40 µM | – | – | – | – | – | – | –
CCC[C@H](C)Oc1nc(N)c2[nH]c(=O)n(CC3CCNCC3)c2n1 | inactive | – | inactive | – | 5470 pg/mL | – | – | 2.68 µM | 1.2 to 2.4 | 2 | 1.2 to 2.4 | – | – | – | –
COCCOc1nc(N)c2[nH]c(=O)n(Cc3ccccc3)c2n1 | – | – | – | – | 1440 pg/mL | – | – | 1.17 µM | – | – | – | 0.08 µM | 0.08 µM | 1660 pg/mL | 2 µM
CCCCOc1nc(N)c2[nH]c(=O)n(CC3CCNCC3)c2n1 | inactive | – | inactive | – | 5900 pg/mL | – | – | 19.8 µM | 1.2 to 2.4 | 1.4 | 1.2 to 2.4 | – | – | – | –

Source: ChEMBL document CHEMBL4627265, “Optimization of 8-oxoadenines with toll-like-receptor 7 and 8 activity” (Bioorg Med Chem Lett, 2020)
